# According to PubChem BioAssay:
# Active and inactive are the calls of the source.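 How the source made its calls, unless noted: active means viability at or below 30% in both replicate assays; inconclusive means viability at or below 30% in just one of the two assays; inactive means the rest.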
# Legend:
# [1] = reducers of endogenous Her2 protein level, primary screen, SKBR3 breast tumor cells, AlphaScreen, ATP viability (AID 461;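 active means Her2 level under about 52% in both replicate screens, with viability over 70% of control, limit read from the data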;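 on Her2 level: lower value means less Her2 protein in the cells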;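 on viability: percent of carrier control wells set as 100% viability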); conditions: 18-24 h, measured here: SKBR3 viability, ATP luminescence, at 10 µM
# [2] = target: Receptor tyrosine-protein kinase erbB-2 (Homo sapiens) (UniProt P04626); assay: as above; conditions: 18-24 h, at 10 µM, stronger effect = lower value
# [3] = SK-BR-3 cell growth inhibitors, pilot screen, 24 h, human (AID 572;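 active means viability at or below 10% of carrier control in both of two separate runs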;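 further: compound exposure lasted between 18 and 24 h rather than exactly 24 h; 100% = carrier-treated control wells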); conditions: SK-BR-3 viability, CellTiter-Glo luminescence, at 10 µM, stronger effect = lower value
# [4] = HUVEC growth inhibition – cell-based, human, primary screen (AID 575); conditions: HUVEC proliferation, CellTiter-Glo luminescence, 72 h; at 10 µM; stronger effect = lower value;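 further: 100% = median of untreated cell wells with 0.1% DMSO on each plate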
# In short: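 System: primary human umbilical vein endothelial cells; Quantity: 1250 endothelial cells in each well; Buffer or medium: supplemented EBM, 2% fetal bovine serum; Doses: one dose, 10 µM final, 0.1% DMSO; Incubation: 72 h compound incubation; Technique: ATP-based CellTiter-Glo luminescent read; Evaluation: percent of median DMSO-control luminescence; Controls: vehicle and MePR control wells.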
# [5] = growth inhibitors of H69AR lung tumor, primary screen, human, duplicate replicates (AID 580;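 active means viability at or under a set limit in both replicates, limit being median viability minus 3 SD, cut at about 48% in these data, passing the limit was not always enough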;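 further: 100% = mean luminescence of untreated wells and 0% = no signal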); conditions: H69AR lung tumor cells viability, ATP luminescence, 72 h; at 10 µM; stronger effect = lower value
# [6] = reversal of MRP1-mediated doxorubicin resistance, pilot screen, H69AR cells, doxorubicin co-treatment (AID 601;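 active means viability loss from added drug above about 55%, and viability with drug at most 40%, in both replicates, limit read from the data, passing the limit was not always enough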); conditions: CellTiter-Glo, 72 h, at 10 µM; for differential viability (reversal): stronger effect = higher value
# [7] = 384-well plate pilot, post-Golgi transport modulator project, inhibition of yeast transport mutant growth (AID 636; in the data active means inhibition above about 31%); conditions: absorbance 615 nm, about 18 h, stronger effect = higher value
# [8] = growth suppression of yeast trafficking mutant, preliminary HTS, modulators of trafficking downstream of Golgi apparatus project, 1536-format plate, OD 615 nm (AID 637; in the data active means inhibition above about 30%); conditions: yeast transport mutant growth, absorbance 615 nm, 18 h; stronger effect = higher value
# [9] = H69AR cells + 2 uM doxorubicin, measured here: viability with 2 uM doxorubicin, stronger effect = lower value
# [10] = H69AR cells, compound alone cytotoxicity
# Receptor tyrosine-protein kinase erbB-2 (Homo sapiens), sequence (P04626 whole entry, looked up): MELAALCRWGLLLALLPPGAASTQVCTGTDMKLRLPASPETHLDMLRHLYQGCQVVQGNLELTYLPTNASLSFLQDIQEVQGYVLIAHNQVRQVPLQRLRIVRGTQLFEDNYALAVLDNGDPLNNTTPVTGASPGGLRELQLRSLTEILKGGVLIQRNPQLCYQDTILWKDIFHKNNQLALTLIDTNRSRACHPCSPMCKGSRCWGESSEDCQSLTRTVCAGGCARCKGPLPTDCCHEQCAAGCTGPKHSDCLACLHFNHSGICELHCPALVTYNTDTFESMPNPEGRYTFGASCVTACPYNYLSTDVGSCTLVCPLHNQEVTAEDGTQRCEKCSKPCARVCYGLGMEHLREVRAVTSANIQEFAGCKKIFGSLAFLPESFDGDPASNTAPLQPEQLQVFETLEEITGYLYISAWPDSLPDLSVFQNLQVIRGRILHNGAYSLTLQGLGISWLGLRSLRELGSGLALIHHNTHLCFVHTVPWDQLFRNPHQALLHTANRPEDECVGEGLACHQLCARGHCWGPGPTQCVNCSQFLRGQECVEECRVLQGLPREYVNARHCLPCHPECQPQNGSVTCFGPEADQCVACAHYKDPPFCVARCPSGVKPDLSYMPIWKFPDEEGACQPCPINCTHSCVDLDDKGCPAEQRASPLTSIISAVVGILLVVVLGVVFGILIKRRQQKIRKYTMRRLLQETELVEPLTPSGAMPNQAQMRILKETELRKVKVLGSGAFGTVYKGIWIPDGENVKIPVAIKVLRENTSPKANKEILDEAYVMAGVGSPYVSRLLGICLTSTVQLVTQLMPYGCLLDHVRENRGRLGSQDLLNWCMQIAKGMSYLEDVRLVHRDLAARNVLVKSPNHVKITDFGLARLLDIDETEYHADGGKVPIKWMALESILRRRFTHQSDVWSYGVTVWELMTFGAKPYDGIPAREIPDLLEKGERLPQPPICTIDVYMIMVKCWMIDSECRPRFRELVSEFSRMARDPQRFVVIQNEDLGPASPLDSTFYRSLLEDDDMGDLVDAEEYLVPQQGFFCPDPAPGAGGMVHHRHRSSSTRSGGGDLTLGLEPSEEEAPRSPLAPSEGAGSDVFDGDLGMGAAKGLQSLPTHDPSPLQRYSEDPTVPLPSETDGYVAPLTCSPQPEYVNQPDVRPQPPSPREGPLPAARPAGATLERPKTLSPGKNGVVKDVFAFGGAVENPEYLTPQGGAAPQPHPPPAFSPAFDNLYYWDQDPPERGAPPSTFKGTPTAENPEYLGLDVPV
Structure (SMILES),viability [1],Her2 level [2],viability [3],viability [4],viability [5],differential viability (reversal) ([6]; H69AR cells + 2 uM doxorubicin),"viability [6, 9]","viability [6, 10]",inhibition [7],inhibition [8]
O=S(=O)(NC1CCCC1)c1ccccc1Cl,94.5%,97% (inactive),94.5% (inactive),87.1% (inactive),101% (inactive),2.58% (inactive),98.4%,101%,2.73% (inactive),6.39% (inactive)
O=C(CN1CCN(c2cccc(Cl)c2)CC1)N1CCCC1,105%,102% (inactive),105% (inactive),110% (inactive),78.8% (inactive),-2.74% (inactive),81.5%,78.8%,-6.75% (inactive),-7.46% (inactive)
CCOC(=O)N1CCN(C(=O)CSCC(=O)Nc2nc(-c3ccc(OC)cc3)cs2)CC1,116%,104% (inactive),116% (inactive),77.8% (inactive),94.9% (inactive),1.77% (inactive),93.1%,94.9%,-1.3% (inactive),-6.89% (inactive)
CCC1CCCN1Cn1cnc2c([nH]c3ccc(OC)cc32)c1=O (stereo not given),104%,90% (inactive),104% (inactive),111% (inactive),91.3% (inactive),1.38% (inactive),89.9%,91.3%,-5.6% (inactive),2.42% (inactive)
CCOC(=O)N1CCN(C(=O)C2CC(=O)N(Cc3ccc(OC)cc3)C2)CC1 (stereo not given),96.5%,91% (inactive),96.5% (inactive),112% (inactive),93.3% (inactive),-3.47% (inactive),96.8%,93.3%,-4.34% (inactive),-1.45% (inactive)
CCOC(=O)c1[nH]c2ccccc2c1NC(=O)C(CC)CC,98.5%,99.5% (inactive),98.5% (inactive),80.8% (inactive),93.3% (inactive),13.9% (inactive),79.4%,93.3%,-4.27% (inactive),5.5% (inactive)
O=C(CCS(=O)(=O)c1cc(Br)cc2c1N(C(=O)C1CC1)CC2)NCC1CCCO1 (stereo not given),122%,110% (inactive),122% (inactive),95.5% (inactive),81.8% (inactive),-3.57% (inactive),85.4%,81.8%,0.51% (inactive),11.8% (inactive)
N#CC1=C(SCC(=O)c2cc3ccccc3oc2=O)NC(=O)C(C#N)C12CCCC2 (stereo not given),92%,76% (inactive),92% (inactive),72.1% (inactive),86.5% (inactive),6.35% (inactive),80.1%,86.5%,-3.2% (inactive),0.32% (inactive)
Cc1ncc(CO)c2c1OC(C)(C)OC2,95.5%,104% (inactive),95.5% (inactive),92.8% (inactive),93.5% (inactive),4.48% (inactive),89%,93.5%,-5.79% (inactive),-0.91% (inactive)
CCOC(=O)C1CCCN(C(=O)c2cc(=O)c3ccccc3o2)C1 (stereo not given),94.5%,87% (inactive),94.5% (inactive),95.2% (inactive),97.3% (inactive),-4.92% (inactive),102%,97.3%,-2.89% (inactive),-0.95% (inactive)
CCOC(=O)CC12CN3CN(C1)CC(CC(=O)OCC)(C3)C2=O,94%,86% (inactive),94% (inactive),89.1% (inactive),98.3% (inactive),3.54% (inactive),94.7%,98.3%,-5.95% (inactive),0.49% (inactive)
O=C(NC1CCN(Cc2nnnn2CCc2ccccc2)CC1)c1ccccc1F,81.5%,96% (inactive),81.5% (inactive),85.4% (inactive),86.5% (inactive),-11.7% (inactive),98.3%,86.5%,0.13% (inactive),-0.5% (inactive)
O=C(NCc1ccccc1)C1CCCN1S(=O)(=O)c1cccc2cccnc12 (stereo not given),94%,99.5% (inactive),94% (inactive),93% (inactive),110% (inactive),15.6% (inactive),94.4%,110%,-0.53% (inactive),-0.98% (inactive)
COc1ccc(C(=O)Nc2cccc(C)c2)cc1S(=O)(=O)N1CCOCC1,100%,83% (inactive),100% (inactive),108% (inactive),93.2% (inactive),7.64% (inactive),85.5%,93.2%,-5% (inactive),-5.71% (inactive)
CCOC(=O)C1CCCN(c2c(NCc3ccco3)c(=O)c2=O)C1 (stereo not given),94%,108% (inactive),94% (inactive),83.3% (inactive),94.3% (inactive),11.7% (inactive),82.6%,94.3%,2% (inactive),-6.07% (inactive)
CC(C)N(C(=O)CSc1nnc(-c2cc3ccccc3cc2O)n1Cc1ccco1)C(C)C,90.5%,76% (inactive),90.5% (inactive),66.4% (inactive),83.4% (inactive),1.54% (inactive),81.9%,83.4%,-5.81% (inactive),-0.66% (inactive)
